According to ChEMBL document CHEMBL5712087, “Targeting bromodomain-containing protein 4 (BRD4) inhibits MYC expression in colorectal cancer cells” (Neoplasia, 2019):
Active and inactive are the calls of the source. The rule behind the calls is not given here.

Tests used:
Type in all cases: cell-based
[1] = target: T1, von Hippel-Lindau disease tumor suppressor/Bromodomain-containing protein 4 (Homo sapiens) (UniProt O60885+P40337); experiment: PROTAC activity at BRD4/VHL E3 ligase in human HCT116 p53+/+ cells assessed as decrease in BRD4 protein degradation at 5 to 10 uM for 24 hrs by Western blot analysis; settings: HCT-116, dose 5-10 µM
Outline: (§1)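 Eight CRC lines exposed 24 h to PROTAC at 5 or 10 µM (stocks 2 mM in DMSO, diluted in PBS or medium). Lysis in RIPA with protease/phosphatase inhibitors and 2.5 mmol/l DTT; 15 µg protein on 10% SDS-PAGE, semi-dry transfer to nitrocellulose. Anti-BRD4 or anti-MYC at 1:1,000 overnight at 4 °C; GAPDH or β-actin loading control; chemiluminescence.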

[2] = target: T1, von Hippel-Lindau disease tumor suppressor/Bromodomain-containing protein 4 (Homo sapiens); experiment: PROTAC activity at BRD4/VHL E3 ligase in human COLO 320 cells assessed as decrease in MYC protein expression at 5 to 10 uM for 24 hrs by Western blot analysis; settings: dose 5-10 µM; outline: as §1
[3] = target: T1, von Hippel-Lindau disease tumor suppressor/Bromodomain-containing protein 4 (Homo sapiens); experiment: PROTAC activity at BRD4/VHL E3 ligase in human LS174T cells assessed as BRD4 mRNA level at 500 to 1000 nM for 24 hrs by RT-qPCR analysis; settings: dose 500-1000 nM
Outline: (§2)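 LS174t cells were treated for 24 h, then total RNA was Trizol-extracted from 10^6 cells and integrity-checked. 0.7 µg RNA was reverse transcribed and SYBR-type qPCR run for 40 cycles (95 °C 15 s, 60 °C 60 s), with melt-curve control. MYC or BRD4 mRNA was normalised to PPIA and ACTB by the ΔΔCq method. Experiments were run at least three times; mean ± SD.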

[4] = target: T1, von Hippel-Lindau disease tumor suppressor/Bromodomain-containing protein 4 (Homo sapiens); experiment: PROTAC activity at BRD4/VHL E3 ligase in human LS174T cells assessed as decrease in MYC mRNA level at 100 to 1000 nM for 24 hrs by RT-qPCR analysis; settings: dose 100-1000 nM; outline: as §2
[5] = target: T1, von Hippel-Lindau disease tumor suppressor/Bromodomain-containing protein 4 (Homo sapiens); experiment: PROTAC activity at BRD4/VHL E3 ligase in human HCT116 p53-/- cells assessed as decrease in BRD4 protein degradation at 5 to 10 uM for 24 hrs by Western blot analysis; settings: HCT-116, dose 5-10 µM; outline: as §1
[6] = target: T1, von Hippel-Lindau disease tumor suppressor/Bromodomain-containing protein 4 (Homo sapiens); experiment: PROTAC activity at BRD4/VHL E3 ligase in human Caco-2 cells assessed as decrease in BRD4 protein degradation at 5 to 10 uM for 24 hrs by Western blot analysis; settings: dose 5-10 µM; outline: as §1
[7] = target: T1, von Hippel-Lindau disease tumor suppressor/Bromodomain-containing protein 4 (Homo sapiens); experiment: PROTAC activity at BRD4/VHL E3 ligase in human DLD-1 cells assessed as decrease in BRD4 protein degradation at 5 to 10 uM for 24 hrs by Western blot analysis; settings: dose 5-10 µM; outline: as §1
[8] = target: T1, von Hippel-Lindau disease tumor suppressor/Bromodomain-containing protein 4 (Homo sapiens); experiment: PROTAC activity at BRD4/VHL E3 ligase in human DLD-1 cells assessed as decrease in MYC protein expression at 5 to 10 uM for 24 hrs by Western blot analysis; settings: dose 5-10 µM; outline: as §1
[9] = target: T1, von Hippel-Lindau disease tumor suppressor/Bromodomain-containing protein 4 (Homo sapiens); experiment: PROTAC activity at BRD4/VHL E3 ligase in human LS174T cells assessed as decrease in MYC protein expression at […] for 24 hrs by Western blot analysis
Outline: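 LS174t cells (RPMI 1640, 10% FCS) were exposed to 1 nM–10 µM for 24 h. Lysates in RIPA with inhibitors and 2.5 mmol/l DTT; 15 µg protein was run on 10% SDS-PAGE and transferred to nitrocellulose. BRD4 or MYC primary antibodies were used at 1:1,000 overnight at 4 °C, HRP secondary 1:10,000, and GAPDH/β-actin as loading control. Detection was by chemiluminescence.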

[10] = target: T1, von Hippel-Lindau disease tumor suppressor/Bromodomain-containing protein 4 (Homo sapiens); experiment: PROTAC activity at BRD4/VHL E3 ligase in human HT-29 cells assessed as decrease in BRD4 protein degradation at 5 to 10 uM for 24 hrs by Western blot analysis; settings: dose 5-10 µM; outline: as §1
[11] = target: T1, von Hippel-Lindau disease tumor suppressor/Bromodomain-containing protein 4 (Homo sapiens); experiment: PROTAC activity at BRD4/VHL E3 ligase in human fibroblast cells assessed as effect on MYC protein expression at 100 to 250 nM for 24 hrs by Western blot analysis; settings: dose 100-250 nM
Outline: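 Normal human dermal fibroblasts in 10% FCS medium were treated with 100 or 250 nM PROTAC. BRD4 and MYC protein were assessed by western blot (15 µg RIPA lysate, 10% SDS-PAGE, primary 1:1,000 overnight at 4 °C), with GAPDH/β-actin as loading control.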

[12] = target: T2, Protein cereblon/Bromodomain-containing protein 4 (Homo sapiens) (UniProt O60885+Q96SW2); experiment: PROTAC activity at BRD4/Cereblon in human LS174T cells assessed as BRD4 protein expression at 500 nM for 2 hrs and measured 22 hrs after washout by Western blot analysis
Outline: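 LS174t cells exposed 2 h to PROTAC; for washout, medium replaced and cells collected 22 h later. BRD4 by immunoblot (15 µg lysate, 10% SDS-PAGE, anti-BRD4 1:1,000 overnight at 4 °C, GAPDH/β-actin control).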

[13] = target: T2, Protein cereblon/Bromodomain-containing protein 4 (Homo sapiens); experiment: PROTAC activity at BRD4/Cereblon in human LS174T cells assessed as decrease in BRD4 protein degradation at 5 to 10 uM for 24 hrs by Western blot analysis; settings: dose 5-10 µM; outline: as §1
[14] = target: T2, Protein cereblon/Bromodomain-containing protein 4 (Homo sapiens); experiment: PROTAC activity at BRD4/Cereblon in human SW480 cells assessed as decrease in BRD4 protein degradation at 5 to 10 uM for 24 hrs by Western blot analysis; settings: dose 5-10 µM; outline: as §1
[15] = target: T2, Protein cereblon/Bromodomain-containing protein 4 (Homo sapiens); experiment: PROTAC activity at BRD4/Cereblon in human DLD-1 cells assessed as decrease in MYC protein expression at 5 to 10 uM for 24 hrs by Western blot analysis; settings: dose 5-10 µM; outline: as §1
[16] = target: T2, Protein cereblon/Bromodomain-containing protein 4 (Homo sapiens); experiment: PROTAC activity at BRD4/Cereblon in human LS174T cells assessed as BRD4 mRNA level at 500 to 1000 nM for 24 hrs by RT-qPCR analysis; settings: dose 500-1000 nM
Outline: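 Total RNA from 10^6 cells after 24 h treatment, Trizol-extracted and integrity-checked. 0.7 µg reverse transcribed, then SYBR-type qPCR: 95 °C 5 min, 40 cycles of 95 °C 15 s/60 °C 60 s. Melting curves checked. MYC or BRD4 normalised to PPIA and ACTB by ΔΔCq. At least three experiments; means ± SD.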

[17] = target: T2, Protein cereblon/Bromodomain-containing protein 4 (Homo sapiens); experiment: PROTAC activity at BRD4/Cereblon in human HCT116 p53+/+ cells assessed as decrease in BRD4 protein degradation at 5 to 10 uM for 24 hrs by Western blot analysis; settings: HCT-116, dose 5-10 µM; outline: as §1
[18] = target: T2, Protein cereblon/Bromodomain-containing protein 4 (Homo sapiens); experiment: PROTAC activity at BRD4/Cereblon in human SW480 cells assessed as decrease in MYC protein expression at 5 to 10 uM for 24 hrs by Western blot analysis; settings: dose 5-10 µM; outline: as §1
[19] = target: T2, Protein cereblon/Bromodomain-containing protein 4 (Homo sapiens); experiment: PROTAC activity at BRD4/Cereblon in human Caco-2 cells assessed as decrease in BRD4 protein degradation at 5 to 10 uM for 24 hrs by Western blot analysis; settings: dose 5-10 µM; outline: as §1
[20] = target: T2, Protein cereblon/Bromodomain-containing protein 4 (Homo sapiens); experiment: PROTAC activity at BRD4/Cereblon in human LS174T cells assessed as decrease in MYC protein expression at 5 to 10 uM for 24 hrs by Western blot analysis; settings: dose 5-10 µM; outline: as §1
[21] = target: T2, Protein cereblon/Bromodomain-containing protein 4 (Homo sapiens); experiment: PROTAC activity at BRD4/Cereblon in human HT-29 cells assessed as decrease in MYC protein expression at 5 to 10 uM for 24 hrs by Western blot analysis; settings: dose 5-10 µM; outline: as §1

T2 sequence (Q96SW2 whole entry, looked up, other chains not shown): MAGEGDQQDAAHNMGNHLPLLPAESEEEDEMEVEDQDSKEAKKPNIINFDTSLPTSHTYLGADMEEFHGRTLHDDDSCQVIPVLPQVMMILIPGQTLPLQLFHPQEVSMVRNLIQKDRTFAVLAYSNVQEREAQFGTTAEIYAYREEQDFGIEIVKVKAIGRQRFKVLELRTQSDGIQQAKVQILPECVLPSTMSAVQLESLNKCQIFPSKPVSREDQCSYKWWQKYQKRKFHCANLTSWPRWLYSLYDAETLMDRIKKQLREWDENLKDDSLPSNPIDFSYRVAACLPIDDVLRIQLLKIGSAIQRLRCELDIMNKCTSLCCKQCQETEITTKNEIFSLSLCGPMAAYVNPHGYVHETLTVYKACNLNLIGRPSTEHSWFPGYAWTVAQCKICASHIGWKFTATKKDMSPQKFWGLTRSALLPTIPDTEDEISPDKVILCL
T1 sequence (P40337 whole entry, looked up, other chains not shown): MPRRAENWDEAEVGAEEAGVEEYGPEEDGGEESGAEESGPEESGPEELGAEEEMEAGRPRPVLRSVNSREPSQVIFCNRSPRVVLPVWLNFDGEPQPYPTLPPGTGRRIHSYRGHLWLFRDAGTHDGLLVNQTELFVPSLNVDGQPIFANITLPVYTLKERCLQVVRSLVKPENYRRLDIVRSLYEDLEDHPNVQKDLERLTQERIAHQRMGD

Compound: Cc1ncsc1-c1ccc(CNC(=O)[C@@H]2C[C@@H](O)CN2C(=O)[C@@H](NC(=O)COCCOCCOCCNC(=O)C[C@@H]2N=C(c3ccc(Cl)cc3)c3c(sc(C)c3C)-n3c(C)nnc32)C(C)(C)C)cc1
- Activity [1]: Active
- Activity [2]: Active
- Activity [3]: inactive
- Activity [4]: Active
- Activity [5]: Active
- Activity [6]: Active
- Activity [7]: inactive
- Activity [8]: inactive
- Activity [9]: Active
- Activity [10]: Active
- Activity [11]: inactive

Compound: Cc1sc2c(c1C)C(c1ccc(Cl)cc1)=N[C@@H](CC(=O)NCCCCNC(=O)COc1cccc3c1C(=O)N(C1CCC(=O)NC1=O)C3=O)c1nnc(C)n1-2 (stereo partly specified)
- Activity [12]: inactive
- Activity [13]: Active
- Activity [14]: inactive
- Activity [15]: Active
- Activity [16]: inactive
- Activity [17]: Active
- Activity [18]: inactive
- Activity [19]: Active
- Activity [20]: Active
- Activity [21]: Active
